Reference: article PMC3963287 (Bioorganic & medicinal chemistry letters, 2014)

Tests used:
[1] = tested on: long chain fatty acyl-CoA synthetase (ACSL); experiment: Inhibition of ACSL activity in solubilized brain endothelial bEND3 cells; format: biochemical
[2] = tested on: ACSL in bEND3 brain endothelial cells; experiment: In situ [14C]-palmitate incorporation into extractable lipids of bEND3 cells; format: cell-based; details: for Potency ratio (rank order) for inhibition of [14C]-palmitate incorporation into extractable lipids: triacsin C at 1.5 μM, all other compounds at 15 μM; for Inhibition of [14C]-palmitate incorporation into extractable lipids: compounds at 15 μM, Figure 3A
Procedure, shortened: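 bEND3 brain endothelial cells incubated with [14C]-palmitate, with test compounds at 15 μM or the reference ACSL inhibitor at 1.5 μM. Radioactivity measured in extractable lipid (fmoles [14C]-palmitate/μg lipid), aqueous fraction and media; total recovery summed from lipid, aqueous and media. Compared to untreated controls by one-way ANOVA with Dunnett's t test; n = 3–9 independent experiments.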

[3] = aqueous; no reference given; cited from earlier work
[4] = tested on: leukocyte recruitment (rolling, adhesion, extravasation); experiment: L-NAME induced leukocyte recruitment in post-capillary venules of the mesentery; format: in vivo; details: 120 minutes; for Inhibition of leukocyte rolling, adhesion and extravasation: 5 or 50 μM compound 1, 50 μM compound 9
rotavirus = details: cited from earlier work
[5] = tested on: leukocyte recruitment (rolling, adhesion, extravasation); details: 5μM; cited from earlier work

CCC/C=C/C/C=C/C=N/N1CCCS1(=O)=O [Compound 2]
Folds less active compared with compound 3 [1]: > 30 folds | Potency ratio (rank order) for inhibition of [14C]-palmitate incorporation into extractable lipids [2]: triacsin C > 3 > 1 > 4 > 9 = 7 > 2

CCCCCCCCCCCCCCCC(=O)SCCNC(=O)CCNC(=O)[C@H](O)C(C)(C)COP(=O)(O)OP(=O)(O)OC[C@H]1O[C@@H](n2cnc3c(N)ncnc32)[C@H](O)[C@@H]1OP(=O)(O)O [palmitoyl CoA]
Water solubility [3]: about 1.74 g/L

C=CCCCCCCCCCNc1ccc(C(=O)O)c(O)c1 [Compound 4]
Inhibition of [14C]-palmitate incorporation into extractable lipids [2]: significant inhibition | Potency ratio (rank order) for inhibition of [14C]-palmitate incorporation into extractable lipids [2]: triacsin C > 3 > 1 > 4 > 9 = 7 > 2

CCC/C=C/C/C=C/CN(O)/N=N/c1ccc(C(=O)O)cc1 [Compound 7]
Inhibition of [14C]-palmitate incorporation into extractable lipids [2]: significant inhibition | Potency ratio (rank order) for inhibition of [14C]-palmitate incorporation into extractable lipids [2]: triacsin C > 3 > 1 > 4 > 9 = 7 > 2

CCC/C=C/C/C=C/C=C/CNN1CCCS1(=O)=O [Compound 8]
Folds less active compared with compound 3 [1]: > 30 folds

CCC/C=C/C/C=C/C=C/CNc1ccc(C(=O)O)cc1 [Compound 1]
Potency relative to triacsin C in the ACSL assay [1]: one-tenth as potent as triacsin C | Inhibition of [14C]-palmitate incorporation into extractable lipids [2]: significant inhibition | Potency ratio (rank order) for inhibition of [14C]-palmitate incorporation into extractable lipids [2]: triacsin C > 3 > 1 > 4 > 9 = 7 > 2 | Rolling, adhesion and extravasation rates / recruitment ([4]; 5 μM): inhibited the recruitment to about half the extent as at 50 μm | Rolling, adhesion and extravasation rates / recruitment ([4]; 50 μM): not different from each other nor were they different from vehicle alone | Inhibition of leukocyte rolling, adhesion and extravasation [4]: significantly inhibited rolling, adhesion, and extravasation | Potency relative to triacsin C as inhibitor of rotavirus replication (rotavirus): at least twice as potent as triacsin C

CCC/C=C/C/C=C/C=C/C=N/NN=O [Triacsin C, reference compound]
Times more potent than compound 3 [1]: about 10 times | Potency ratio (rank order) for inhibition of [14C]-palmitate incorporation into extractable lipids [2]: triacsin C > 3 > 1 > 4 > 9 = 7 > 2 | Rolling, adhesion and extravasation rates / recruitment ([4]; 5 μM): not different from each other nor were they different from vehicle alone | Neutrophil recruitment in a model of ischemia [5]: virtually abolished neutrophil recruitment

C=CCCCCCCCCCNO [Compound 9]
Inhibition of [14C]-palmitate incorporation into extractable lipids [2]: significant inhibition | Potency ratio (rank order) for inhibition of [14C]-palmitate incorporation into extractable lipids [2]: triacsin C > 3 > 1 > 4 > 9 = 7 > 2 | Rolling, adhesion and extravasation rates / recruitment ([4]; 50 μM): about as effective as compound 1 at 5 μM | Inhibition of leukocyte rolling, adhesion and extravasation [4]: significantly inhibited rolling, adhesion, and extravasation

C=CCCCCCCCCCNc1ccc(C(=O)O)cc1 [Compound 3]
Inhibition of [14C]-palmitate incorporation into extractable lipids [2]: significant inhibition | Potency ratio (rank order) for inhibition of [14C]-palmitate incorporation into extractable lipids [2]: triacsin C > 3 > 1 > 4 > 9 = 7 > 2
